Assays:
DNA gyrase = DNA gyrase (Escherichia coli, UniProt P0AES4+P0AES6); experiment: Compound evaluated in vitro for the ability to inhibit gyrase.; format: protein-complex assay; conditions: read-out: I50 (converted)
Summary of the method: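 DNA gyrase isolated from Escherichia coli H560 cells; inhibition given as I50.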

[1] = Compound evaluated in vitro against five gram-positive bacterial strains and geometric means of the minimum inhibitory concentrations (MIC) reported.; format: functional; set-up: unit not given here
Summary of the method: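 Geometric mean MIC across five Gram-positive strains, taken as antilog of the averaged log MIC values.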

[2] = Compound evaluated in vitro against five gram-negative bacterial strains and geometric means of the minimum inhibitory concentrations (MIC) reported.; format: functional; set-up: unit not given here
Summary of the method: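 Geometric mean MIC across five Gram-negative strains (E. coli H560, E. coli Vogel, Enterobacter cloacae MA 2646, Klebsiella pneumoniae MGH-2, Proteus rettgeri M1771). Mean taken as antilog of the averaged log MIC values.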

Streptococcus pneumoniae [3] = experiment: In vivo protection against gram-positive Streptococcus pneumonia (SV-1) in mouse after oral administration.; format: functional; conditions: read-out: PD50
Streptococcus pneumoniae [4] = experiment: In vivo protection against gram-positive Streptococcus pneumonia (SV-1) in mouse after subcutaneous administration; format: functional; conditions: sc, read-out: PD50
Escherichia coli [5] = experiment: In vivo protection against gram-negative Escherichia coli vogel in mouse after oral administration.; conditions: read-out: PD50
Escherichia coli [6] = experiment: In vivo protection against gram-negative Escherichia coli vogel in mouse after subcutaneous administration; conditions: sc, read-out: PD50

## CN1CC2C[C@@H]1CN2c1nc2c(cc1F)c(=O)c(C(=O)O)cn2C1CC1.Cl
DNA gyrase
  IC50: 9.62 µM
[1]
  MIC: 0.35
[2]
  MIC: 0.08
Streptococcus pneumoniae [3]
  ED50: 23 mg/kg
Streptococcus pneumoniae [4]
  ED50: 25 mg/kg
Escherichia coli [5]
  ED50: 0.5 mg/kg
Escherichia coli [6]
  ED50: 0.3 mg/kg
